Measurements taken from ChEMBL document CHEMBL3259539, “A fragment-based method to discover irreversible covalent inhibitors of cysteine proteases” (J Med Chem, 2014).
Calls of active or inactive are those of the source. The calls are words filed in the database; no cut-off is given here.

Key:
Papain (Carica papaya) [1] = biological target: T1, Papain (Carica papaya) (UniProt P00784); assay: Ratio of Kinact to Ki for papain by second-order papain inhibition plot
T1 sequence (whole entry): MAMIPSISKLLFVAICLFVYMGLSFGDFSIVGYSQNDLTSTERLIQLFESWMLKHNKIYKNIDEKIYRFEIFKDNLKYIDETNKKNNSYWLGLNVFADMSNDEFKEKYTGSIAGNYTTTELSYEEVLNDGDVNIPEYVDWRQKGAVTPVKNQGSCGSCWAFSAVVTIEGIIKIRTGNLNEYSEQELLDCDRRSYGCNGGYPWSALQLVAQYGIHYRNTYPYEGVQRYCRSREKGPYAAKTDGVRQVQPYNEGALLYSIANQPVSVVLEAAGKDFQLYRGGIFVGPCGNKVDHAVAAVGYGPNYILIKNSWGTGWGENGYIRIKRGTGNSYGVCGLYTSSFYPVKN
Summary of the method: (§1)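 Papain preactivated with 1 mM DTT for 30 min, then 3.84 μM preincubated up to 1 h with varying inhibitor in 50 mM Na3PO4/2 mM EDTA pH 6.2:acetonitrile (4:1). Aliquots taken every 10 min into 400 μM Cbz-Gly-ONp; p-nitrophenol absorbance followed, in duplicate. kobs from ln(% activity) vs time slopes; kinact/KI from kobs vs [I] slope (Kitz–Wilson).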

[2] = biological target: T2, Human rhinovirus A protease (Human rhinovirus sp.) (UniProt Q4U254); assay: Binding affinity to GST-tagged human rhinovirus 3C protease assessed as labeling after 1 hr
T2 sequence (whole entry): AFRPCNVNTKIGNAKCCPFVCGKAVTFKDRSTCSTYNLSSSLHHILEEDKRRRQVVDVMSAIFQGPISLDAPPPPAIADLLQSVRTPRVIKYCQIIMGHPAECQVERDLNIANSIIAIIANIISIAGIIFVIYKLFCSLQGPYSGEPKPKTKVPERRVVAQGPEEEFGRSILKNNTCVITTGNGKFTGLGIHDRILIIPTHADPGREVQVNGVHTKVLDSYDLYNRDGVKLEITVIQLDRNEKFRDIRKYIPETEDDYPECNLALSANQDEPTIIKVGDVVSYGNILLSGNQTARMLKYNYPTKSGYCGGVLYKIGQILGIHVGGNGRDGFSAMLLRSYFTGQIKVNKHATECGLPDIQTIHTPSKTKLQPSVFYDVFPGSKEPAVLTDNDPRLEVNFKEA
Summary of the method: (§2)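 Enzyme at 10 μM (papain; recombinant GST-HRV3C protease; recombinant USP08) in 50 mM HEPES, 150 mM NaCl, 0.1 mM EDTA, pH 7.5, with a 10-fragment mixture at 100 μM each (final) and 1% DMSO. Incubated at 23 °C, 1 h for papain and HRV3C, 4 h for USP08. Gel-filtered, then intact-protein LC/ESI-MS with maximum-entropy deconvolution.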

[3] = biological target: T3, Ubiquitin carboxyl-terminal hydrolase 8 (Homo sapiens) (UniProt P40818); assay: Binding affinity to deubiquitinase USP08 (unknown origin) assessed as labeling after 4 hrs incubation; summary of the method: as §2
T3 sequence (whole entry): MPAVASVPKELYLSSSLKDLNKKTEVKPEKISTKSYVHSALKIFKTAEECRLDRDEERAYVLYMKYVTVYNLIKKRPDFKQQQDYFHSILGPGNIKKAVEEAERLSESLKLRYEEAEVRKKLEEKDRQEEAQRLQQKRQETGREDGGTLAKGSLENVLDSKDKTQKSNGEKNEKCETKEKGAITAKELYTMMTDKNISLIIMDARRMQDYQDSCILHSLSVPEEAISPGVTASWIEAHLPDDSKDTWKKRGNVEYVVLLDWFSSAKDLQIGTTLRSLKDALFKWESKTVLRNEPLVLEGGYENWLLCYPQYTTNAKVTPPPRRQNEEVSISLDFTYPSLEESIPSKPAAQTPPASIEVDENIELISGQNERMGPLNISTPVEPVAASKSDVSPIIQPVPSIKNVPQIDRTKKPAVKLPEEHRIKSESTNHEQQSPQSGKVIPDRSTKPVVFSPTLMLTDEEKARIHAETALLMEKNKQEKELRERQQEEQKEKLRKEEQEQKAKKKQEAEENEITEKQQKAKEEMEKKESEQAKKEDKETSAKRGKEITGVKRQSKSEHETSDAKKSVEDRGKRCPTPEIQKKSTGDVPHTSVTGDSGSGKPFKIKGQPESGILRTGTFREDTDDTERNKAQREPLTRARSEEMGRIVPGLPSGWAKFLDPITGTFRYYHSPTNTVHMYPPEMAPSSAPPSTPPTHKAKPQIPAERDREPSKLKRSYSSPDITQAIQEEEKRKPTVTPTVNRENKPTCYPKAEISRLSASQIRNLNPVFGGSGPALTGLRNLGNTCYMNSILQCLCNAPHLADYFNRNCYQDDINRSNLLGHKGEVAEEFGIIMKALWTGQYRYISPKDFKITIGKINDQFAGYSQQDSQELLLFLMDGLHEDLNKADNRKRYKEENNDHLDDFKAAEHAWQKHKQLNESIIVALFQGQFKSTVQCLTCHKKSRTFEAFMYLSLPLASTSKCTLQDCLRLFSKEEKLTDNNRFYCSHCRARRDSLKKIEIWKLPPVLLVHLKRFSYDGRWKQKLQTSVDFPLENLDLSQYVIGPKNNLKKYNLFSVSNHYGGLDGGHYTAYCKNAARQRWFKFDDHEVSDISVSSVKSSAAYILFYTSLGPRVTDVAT

Papain (Carica papaya) [4] = biological target: T1, Papain (Carica papaya); assay: Irreversible inhibition of papain after 1 hr incubation at 100 uM by ESI-MS analysis; summary of the method: as §2
Papain (Carica papaya) [5] = biological target: T1, Papain (Carica papaya); assay: Irreversible inhibition of papain after 1 hr incubation at 100 uM by ESI-MS analysis in presence of 10 mM glutathione
Papain (Carica papaya) [6] = biological target: T1, Papain (Carica papaya); assay: Irreversible inhibition of papain assessed as binding affinity cysteine after 1 hr incubation at 100 uM by ESI-MS analysis
Papain (Carica papaya) [7] = biological target: T1, Papain (Carica papaya); assay: Irreversible inhibition of papain assessed as binding affinity cysteine after 1 hr incubation at 1 mM by ESI-MS analysis
Papain (Carica papaya) [8] = biological target: T1, Papain (Carica papaya); assay: Irreversible inhibition of papain assessed as covalent adducts after 16 to 64 hrs incubation at 100 uM by MS analysis
Papain (Carica papaya) [9] = biological target: T1, Papain (Carica papaya); assay: Inhibition of papain by first-order papain inhibition plot; summary of the method: as §1

SMILES: COC(=O)/C=C/CNC(=O)c1ccc(C2CCCO2)s1 (configuration not stated)
- Ratio (Papain (Carica papaya) [1]): 0.037

SMILES: COC(=O)/C=C/CNC(=O)c1csc(-c2cccs2)n1
- Activity [2]: 35%

SMILES: COC(=O)/C=C/CNC(=O)c1ccccc1NC(=O)Nc1ccc(Cl)cc1
- Activity [3]: 30%

SMILES: COC(=O)/C=C/CNC(=O)c1sc(-c2ccccc2F)nc1C
- inhibition (Papain (Carica papaya) [4]): Active
- inhibition (Papain (Carica papaya) [5]): Active
- inhibition (Papain (Carica papaya) [6]): Active
- inhibition (Papain (Carica papaya) [7]): Active
- inhibition (Papain (Carica papaya) [8]): Active
- inhibition (Papain (Carica papaya) [9]): Active
- Ratio (Papain (Carica papaya) [1]): 0.409
- Activity [3]: 30%

SMILES: COC(=O)/C=C/CNC(=O)[C@@H](CNC(C)=O)Cc1ccccc1
- Ratio (Papain (Carica papaya) [1]): 6.58

SMILES: COC(=O)/C=C/CNC(=O)c1ccc2ccccc2n1
- Activity [2]: 20%

SMILES: COC(=O)/C=C/CNC(=O)C1CCN(C(=O)CC(C)C)CC1
- inhibition (Papain (Carica papaya) [4]): Active
- inhibition (Papain (Carica papaya) [5]): Active
- inhibition (Papain (Carica papaya) [6]): Active
- inhibition (Papain (Carica papaya) [7]): Active
- inhibition (Papain (Carica papaya) [8]): Active
- inhibition (Papain (Carica papaya) [9]): Active
- Ratio (Papain (Carica papaya) [1]): 0.461
- Activity [3]: inactive

SMILES: COC(=O)/C=C/CNC(=O)[C@H](CNC(C)=O)Cc1ccccc1
- Ratio (Papain (Carica papaya) [1]): 0.386

SMILES: COC(=O)/C=C/CNC(=O)c1cc(-c2ccc(C)cc2)no1
- inhibition (Papain (Carica papaya) [4]): Active
- inhibition (Papain (Carica papaya) [5]): Active
- inhibition (Papain (Carica papaya) [6]): Active
- inhibition (Papain (Carica papaya) [7]): Active
- inhibition (Papain (Carica papaya) [8]): Active
- inhibition (Papain (Carica papaya) [9]): Active
- Ratio (Papain (Carica papaya) [1]): 1.23
- Activity [3]: inactive

SMILES: COC(=O)/C=C/CNC(=O)c1cc2cc(Cl)cc(OC)c2o1
- Activity [2]: 20%

SMILES: COC(=O)/C=C/CNC(=O)[C@@H](CNC(C)=O)CC(C)C
- Ratio (Papain (Carica papaya) [1]): 1.1
